Assays:
Rattus norvegicus [1] = test: Antiallergic activity in Sprague-Dawley CD rat assessed as inhibition of passive anaphylaxis-induced hind paw edema at 100 mg/kg, po relative to control; type: functional; conditions: for inhibition in vivo at 100 mg/kg: Rattus norvegicus, Sprague-Dawley CD, po
Procedure, shortened: (§1)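 Passive anaphylaxis (reaginic antibody) induced in rat hind paw: serum with reaginic antibody injected into left hind paw; antigen given intravenously 24 h later. Paw volume measured by mercury displacement; activity read as inhibition of paw edema versus controls. Test compounds given ip or po. Inhibition of 35% or more considered significant by Student's t test (p < 0.05).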

Rattus norvegicus [2] = test: Antiallergic activity in Sprague-Dawley CD rat assessed as inhibition of passive anaphylaxis-induced hind paw edema at 30 mg/kg, ip relative to control; type: functional; conditions: route intraperitoneal; for inhibition in vivo at 30 mg/kg: Rattus norvegicus, Sprague-Dawley CD, ip; procedure, shortened: as §1
Rattus norvegicus [3] = test: Antiallergic activity in Sprague-Dawley CD rat assessed as inhibition of passive anaphylaxis-induced hind paw edema at 30 mg/kg, po relative to control; type: functional; conditions: for inhibition in vivo at 30 mg/kg: Rattus norvegicus, Sprague-Dawley CD, po; procedure, shortened: as §1
Rattus norvegicus [4] = test: Antiallergic activity in Sprague-Dawley CD rat assessed as inhibition of passive anaphylaxis-induced hind paw edema at 10 mg/kg, ip relative to control; type: functional; conditions: route intraperitoneal; for inhibition in vivo at 10 mg/kg: Rattus norvegicus, Sprague-Dawley CD, ip; procedure, shortened: as §1
Rattus norvegicus [5] = test: Antiallergic activity in Sprague-Dawley CD rat assessed as inhibition of passive anaphylaxis-induced hind paw edema at 3 mg/kg, po relative to control; type: functional; procedure, shortened: as §1
Rattus norvegicus [6] = test: Antiallergic activity in Sprague-Dawley CD rat passive anaphylaxis model assessed as hind paw edema volume at 3 mg/kg, po relative to control; type: functional; procedure, shortened: as §1
Rattus norvegicus [7] = test: Antiallergic activity in Sprague-Dawley CD rat assessed as inhibition of passive anaphylaxis-induced hind paw edema at 10 mg/kg, po relative to control; type: functional; procedure, shortened: as §1
Rattus norvegicus [8] = test: Antiallergic activity in Sprague-Dawley CD rat passive anaphylaxis model assessed as hind paw edema volume at 10 mg/kg, po relative to control; type: functional; procedure, shortened: as §1
Rattus norvegicus [9] = test: Antiallergic activity in Sprague-Dawley CD rat passive anaphylaxis model assessed as hind paw edema volume at 30 mg/kg, po relative to control; type: functional; procedure, shortened: as §1
[10] = Inhibition of guinea pig lung PDE assessed as cyclic AMP level; parameters: species or system Cavia porcellus
Procedure, shortened: (§2)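 PDE from beef heart or guinea pig lung assayed by earlier-described methods; protein measured by Lowry method. IC50 taken from a plot of percent inhibition vs log inhibitor concentration, as the concentration giving 50% reduction in reaction velocity relative to uninhibited controls.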

Rattus norvegicus [11] = test: Antiallergic activity in Sprague-Dawley CD rat passive anaphylaxis model assessed as hind paw edema volume at 2 mg/kg, ip relative to control; type: functional; conditions: route intraperitoneal; procedure, shortened: as §1
Rattus norvegicus [12] = test: Antiallergic activity in Sprague-Dawley CD rat assessed as inhibition of passive anaphylaxis-induced hind paw edema at 5 mg/kg, ip relative to control; type: functional; conditions: route intraperitoneal; procedure, shortened: as §1
Rattus norvegicus [13] = test: Antiallergic activity in Sprague-Dawley CD rat assessed as inhibition of passive anaphylaxis-induced hind paw edema at 2 mg/kg, ip relative to control; type: functional; conditions: route intraperitoneal; procedure, shortened: as §1
[14] = Inhibition of beef heart PDE assessed as cyclic AMP level; parameters: species or system Bos taurus; procedure, shortened: as §2
Rattus norvegicus [15] = test: Antiallergic activity in Sprague-Dawley CD rat passive anaphylaxis model assessed as hind paw edema volume at 10 mg/kg, ip relative to control; type: functional; conditions: route intraperitoneal; procedure, shortened: as §1
Rattus norvegicus [16] = test: Antiallergic activity in Sprague-Dawley CD rat passive anaphylaxis model assessed as hind paw edema volume at 5 mg/kg, ip relative to control; type: functional; conditions: route intraperitoneal; procedure, shortened: as §1
Cavia porcellus = species: Cavia porcellus; test: Stimulation of guinea pig lung adenylate cyclase activity at 1 x 10^-3 M after 15 mins relative to control
Procedure, shortened: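 Guinea pig lung adenyl cyclase preparation, chosen because it carries negligible cyclic nucleotide phosphodiesterase activity. Enzyme activity was read as cyclic AMP formation in the presence of test agent and compared with untreated control.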

| SMILES | inhibition in vivo at 100 mg/kg (Rattus norvegicus [1]) [%] | inhibition in vivo at 30 mg/kg (Rattus norvegicus [2]) [%] | inhibition in vivo at 30 mg/kg (Rattus norvegicus [3]) [%] | inhibition in vivo at 10 mg/kg (Rattus norvegicus [4]) [%] | further results |
| --- | --- | --- | --- | --- | --- |
| CCOC(=O)C(=O)Nc1c(C)ccccc1=O | 37 | 47 | 4 |  |  |
| CCCCCOC(=O)C(=O)Nc1cccccc1=O |  | 57 | 12 | 61 |  |
| O=C(O)c1cc(=O)c2c(OCC(O)COc3cccc4oc(C(=O)O)cc(=O)c34)cccc2o1 [CROMOLYN SODIUM] |  | 77 |  | 62 |  |
| CCOC(=O)C(=O)Nc1ccccc(N(C)C(=O)C(=O)OCC)c1=O | 0 | 51 | 6 | 26 |  |
| CCOC(=O)C(=O)Nc1cccc(OC)cc1=O | 48 | 67 | 45 | 73 |  |
| COC(=O)C(=O)Nc1ccc(OC)c(=O)cc1 |  | 36 |  |  |  |
| NC(CO)(CO)CO.O=C(O)C(=O)Nc1cccccc1=O |  |  |  |  | inhibition (INH) (Rattus norvegicus [1]): 73%; inhibition (INH) (Rattus norvegicus [5]): 13%; Activity (Rattus norvegicus [6]): 0.83 mL; inhibition (INH) (Rattus norvegicus [7]): 7%; Activity (Rattus norvegicus [8]): 0.88 mL; inhibition (INH) (Rattus norvegicus [3]): 32%; Activity (Rattus norvegicus [9]): 0.64 mL |
| CC(C)OC(=O)C(=O)Nc1cccccc1=O | 72 | 96 | 63 | 76 |  |
| CCOC(=O)C(=O)Nc1ccccc(-c2ccccc2)c1=O | 0 | 72 |  | 57 |  |
| CCOC(=O)C(=O)Nc1ccccc(NC)c1=O |  | 83 | 0 | 73 |  |
| CCOC(=O)C(=O)Nc1ccccc(Br)c1=O | 0 | 52 |  |  |  |
| CCOC(=O)C(=O)Nc1ccc(Cl)ccc1=O | 25 | 27 |  |  |  |
| O=C([O-])C(=O)Nc1cccccc1=O.[K+] |  |  |  |  | inhibition (INH) (Rattus norvegicus [1]): 68%; inhibition (INH) (Rattus norvegicus [5]): 35%; inhibition (INH) (Rattus norvegicus [4]): 70%; IC50 [10]: 5 mM; Activity (Rattus norvegicus [11]): 0.69 mL; inhibition in vivo at 5 mg/kg (Rattus norvegicus [12]): 46%; Activity (Rattus norvegicus [6]): 0.61 mL; inhibition (INH) (Rattus norvegicus [7]): 31%; Activity (Rattus norvegicus [8]): 0.66 mL; inhibition in vivo at 2 mg/kg (Rattus norvegicus [13]): 46%; inhibition (INH) (Rattus norvegicus [2]): 75%; IC50 [14]: 5.1 mM; Activity (Rattus norvegicus [15]): 0.36 mL; Activity (Rattus norvegicus [16]): 0.69 mL; inhibition (INH) (Rattus norvegicus [3]): 53%; Activity (Rattus norvegicus [9]): 0.44 mL |
| O=C(Nc1cccccc1=O)C(=O)Oc1ccccc1 | 71 | 73 | 31 | 68 |  |
| Cn1c(=O)c2[nH]cnc2n(C)c1=O |  |  |  |  | Activity (Cavia porcellus): 5% |
| CCOC(=O)C(=O)Nc1ccc(O)c(=O)cc1 |  | 10 |  |  |  |
| CCOC(=O)C(=O)Nc1ccccc(N(C)S(=O)(=O)c2ccc(C)cc2)c1=O | 0 | 32 | 3 |  |  |
| NNC(=O)C(=O)Nc1cccccc1=O | 78 | 78 | 41 | 64 |  |
